The results in this text go back to ChEMBL document CHEMBL3526062, “Role of human UDP-glucuronosyltransferases in the biotransformation of the triazoloacridinone and imidazoacridinone antitumor agents C-1305 and C-1311: highly selective substrates for UGT1A10” (Drug Metab Dispos, 2012).

In series [1] the target is T1, UDP-glucuronosyltransferase 1A10 (Homo sapiens, UniProt Q9HAW8).
T1 sequence (Q9HAW8 whole entry): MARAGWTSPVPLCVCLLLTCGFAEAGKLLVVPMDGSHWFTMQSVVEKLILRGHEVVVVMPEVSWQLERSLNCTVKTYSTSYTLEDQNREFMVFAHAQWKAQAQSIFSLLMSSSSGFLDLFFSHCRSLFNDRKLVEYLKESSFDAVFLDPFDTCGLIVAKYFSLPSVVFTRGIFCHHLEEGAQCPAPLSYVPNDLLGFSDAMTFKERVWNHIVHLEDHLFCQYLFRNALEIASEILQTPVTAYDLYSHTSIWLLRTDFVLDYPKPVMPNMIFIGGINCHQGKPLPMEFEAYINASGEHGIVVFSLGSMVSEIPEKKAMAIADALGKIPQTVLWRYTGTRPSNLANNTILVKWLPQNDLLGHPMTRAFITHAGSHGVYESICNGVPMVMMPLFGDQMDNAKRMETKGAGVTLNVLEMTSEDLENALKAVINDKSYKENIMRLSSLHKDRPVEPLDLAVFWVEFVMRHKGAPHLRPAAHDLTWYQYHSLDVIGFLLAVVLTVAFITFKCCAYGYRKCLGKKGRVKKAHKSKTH
Put plainly: Activity of human recombinant UGT1A10 expressed in baculovirus-infected Sf9 cells assessed as metabolite formation at 200 uM after 60 mins by HPLC analysis. The following applies: sf9, 1 h. Format: ADME. The essentials:
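Protein (5 μg UGT1A10 or microsomal) incubated with 0.2 mM substrate and 3 mM UDP-GlcUA, 60 min. HPLC on C18 at 25°C with a 15–80% methanol gradient in 0.05 M ammonium formate pH 3.4 at 1 ml/min. ESI positive-ion MS and UV/Vis spectra taken from the peaks. Glucuronide confirmed by 60 min further treatment with 1000 U E. coli β-glucuronidase.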

Series [2] has as its target T2, UDP-glucuronosyltransferase 1A9 (Homo sapiens, UniProt O60656).
T2 sequence (O60656 whole entry): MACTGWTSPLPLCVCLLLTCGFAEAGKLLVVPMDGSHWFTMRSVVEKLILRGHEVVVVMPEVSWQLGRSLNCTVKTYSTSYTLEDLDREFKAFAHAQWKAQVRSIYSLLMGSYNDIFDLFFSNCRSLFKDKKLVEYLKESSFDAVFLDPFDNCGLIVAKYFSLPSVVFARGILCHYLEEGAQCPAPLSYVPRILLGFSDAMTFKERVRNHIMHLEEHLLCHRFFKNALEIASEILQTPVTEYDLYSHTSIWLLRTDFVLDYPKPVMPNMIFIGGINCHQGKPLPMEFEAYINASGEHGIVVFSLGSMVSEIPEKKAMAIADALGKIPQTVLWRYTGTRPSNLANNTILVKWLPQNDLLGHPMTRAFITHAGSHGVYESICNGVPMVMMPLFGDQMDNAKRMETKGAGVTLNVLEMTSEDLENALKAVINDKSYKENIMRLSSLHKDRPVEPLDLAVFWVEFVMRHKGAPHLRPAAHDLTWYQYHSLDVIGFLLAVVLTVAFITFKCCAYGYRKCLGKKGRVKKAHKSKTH
The experiment in a line: Drug metabolism assessed as human recombinant UGT1A9-mediated compound formation treated with C-1305 for 60 mins by ESI-MS/UV-vis spectroscopy in presence of 3 mM UDP-GlcUA. Format: ADME. The following applies: recombinant enzyme, 1 h. The procedure, abridged:
(§1)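 Recombinant human UGT1A1 or UGT1A9 (5 μg protein), or single-donor human liver or intestinal microsomes (20 μg), incubated in Tris-HCl pH 7.4 with 5 mM MgCl2, 5 mM saccharolactone, 2% DMSO and 100 or 200 μM substrate. Started with UDP-GlcUA, 60 min at 37°C, in triplicate. Product identified by HPLC with positive-ion ESI-MS and UV/Vis spectra, and confirmed by β-glucuronidase hydrolysis.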

Series [3] in a line: Drug metabolism in human intestinal microsomes assessed as metabolite formation treated with C-1305 for 60 mins by ESI-MS/UV-vis spectroscopy in presence of 3 mM UDP-GlcUA. Format: ADME, Intestine, Microsome. Particulars: 1 h. The essentials: as §1
Series [4] has as its target T3, UDP-glucuronosyltransferase 1A3 (Homo sapiens, UniProt P35503).
T3 sequence (P35503 whole entry): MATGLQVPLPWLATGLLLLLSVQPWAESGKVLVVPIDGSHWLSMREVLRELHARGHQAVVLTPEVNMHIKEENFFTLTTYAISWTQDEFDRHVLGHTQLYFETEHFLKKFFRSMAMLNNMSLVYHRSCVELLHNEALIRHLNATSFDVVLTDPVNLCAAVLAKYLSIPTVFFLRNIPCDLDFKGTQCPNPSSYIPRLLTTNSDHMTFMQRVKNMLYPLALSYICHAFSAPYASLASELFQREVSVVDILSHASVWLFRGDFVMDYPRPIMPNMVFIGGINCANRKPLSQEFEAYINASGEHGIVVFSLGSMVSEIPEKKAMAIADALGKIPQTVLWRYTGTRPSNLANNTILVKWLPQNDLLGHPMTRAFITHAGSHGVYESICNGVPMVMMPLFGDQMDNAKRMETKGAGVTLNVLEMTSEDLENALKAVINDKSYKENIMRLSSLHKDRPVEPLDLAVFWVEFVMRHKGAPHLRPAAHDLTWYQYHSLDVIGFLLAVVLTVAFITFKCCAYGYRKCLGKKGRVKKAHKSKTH
Put plainly: Activity of human recombinant UGT1A3 expressed in baculovirus-infected Sf9 cells assessed as glucuronidation activity per mg of protein at 100 to 200 uM after 60 mins in presence of 3 mM UDP-GlcUA. Format: ADME. Particulars: sf9, 1 h. The procedure, abridged: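 Screening: 5 μg recombinant UGT protein (His-tag levels normalized) in Tris-HCl pH 7.4, 5 mM MgCl2, 5 mM saccharolactone, 2% DMSO to permeabilize membranes. Substrate at 100 or 200 μM, added in water. Started with 3 mM UDP-GlcUA, 60 min at 37°C, stopped with ethanol, then centrifuged. Glucuronide quantified by reversed-phase C18 HPLC against the substrate response; triplicates.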

As to `CN(C)CCCNc1ccc2nnn3c4ccc(O)cc4c(=O)c1c23`, the Drug metabolism result in series [1] is “metabolite_detected”; in series [2], “metabolite_detected”; in series [3] it was “metabolite_detected”; in series [4], under 0.1 nmol/min/mg.
For `CCN(CC)CCNc1ccc2ncn3c4ccc(O)cc4c(=O)c1c23` [C-1311], the Drug metabolism result in series [1] was “metabolite_detected”; in series [4], under 0.1 nmol/min/mg.
